Active and inactive are the calls of the source.
Columns and labels:
[1] = test system: unidentified adenovirus; test: (§1) In vitro antiviral activity was determined against Adenovirus type 2 in monolayer culture of H.Ep.2 cells; format: functional, organism-based
[2] = test system: LLC-MK2; test: In vitro antiviral activity was determined against Punta toro virus in monolayer culture of LLC-MK2 cells; format: functional, cell-based; conditions: Cercopithecidae
In short: (§2)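 Virus was adsorbed for 1 h onto monolayers: H.Ep.2 cells for Adenovirus type 2, LLC-MK2 cells for Punta Toro, and Vero cells for Sicilian sandfly fever. Medium with a range of drug concentrations was then added. On the day of maximum cytopathic effect in virus-control wells, the medium was removed and the monolayers were stained with crystal violet. Cytopathic effect was scored microscopically.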

[3] = test system: Vero; test: Antiviral activity was determined as inhibition of plaque formation against Rift Valley fever in monolayer culture of Vero cells; format: functional, cell-based; conditions: Chlorocebus sabaeus
[4] = test system: Vaccinia virus; test: Antiviral activity was determined against Vaccinia virus; format: functional, organism-based; conditions: Orthopoxvirus vaccinia
[5] = test system: Vero; test: In vitro antiviral activity was determined against Japanese encephalitis virus in monolayer culture of Vero cells; format: functional, cell-based; conditions: Chlorocebus sabaeus
[6] = test system: Vero; test: In vitro antiviral activity was determined against Sicilian Sandfly Fever virus in monolayer culture of Vero cells; format: functional, cell-based; conditions: Chlorocebus sabaeus; in short: as §2
[7] = test system: Vero; test: In vitro antiviral activity was determined against Yellow Fever virus in monolayer culture of Vero cells; format: functional, cell-based; conditions: Chlorocebus sabaeus
[8] = test system: Vesicular stomatitis virus; test: Antiviral activity was determined against Vesicular Stomatitus virus; format: functional, organism-based
[9] = test system: Human immunodeficiency virus 1; test: Antiviral activity was determined against Human immunodeficiency virus; format: functional, organism-based
[10] = test system: unidentified adenovirus; test: as §1; format: functional, organism-based; in short: as §2; remark: listed apart in the source
[11] = test system: Pichinde virus; test: Antiviral activity was determined against Pichinde virus; format: functional, organism-based

Measured: Activity

NC(=O)c1ncn(COC(CO)C(O)CF)n1 (stereo not given)
not listed: [9] | [10] | [11]
inactive: all other assays above

O=c1ccn(COC(CO)C(O)CF)c(=O)[nH]1 (stereo not given)
not listed: [10] | [11]
inactive: all other assays above

Nc1nc(O)c2ncn(COC(CO)C(O)CF)c2n1 (stereo not given)
not listed: [1] | [11]
inactive: all other assays above

Cc1cn(COC(CO)C(O)CF)c(=O)[nH]c1=O (stereo not given)
not listed: [10]
inactive: all other assays above

O=c1[nH]c(=O)n(COC(CO)C(O)CF)cc1I (stereo not given)
not listed: [9] | [10] | [11]
inactive: all other assays above

Cc1cn(COC2COP(=O)(Oc3ccc([N+](=O)[O-])cc3)OC2CF)c(=O)[nH]c1=O (stereo not given)
inactive: [1] | [4] | [8]

O=c1ccn(COC2COP(=O)(Oc3ccc([N+](=O)[O-])cc3)OC2CF)c(=O)[nH]1 (stereo not given)
inactive: [1] | [4] | [8]
